Measurements taken from ChEMBL document CHEMBL1138611, “Oxadiazolylindazole sodium channel modulators are neuroprotective toward hippocampal neurones” (J Med Chem, 2009).
Calls of active or inactive are those of the source. No cut-off for these calls is given here.

How the values were obtained:
[1] = molecular target: Sodium channel protein type 2 subunit alpha (Homo sapiens) (UniProt Q99250); assay: Use-dependent inhibition of human Nav1.2 expressed in HEK293 cells at 50 uM using double-pulse protocol by patch clamp technique; format: cell-based
In short: (§1)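 Human Nav1.2 or Nav1.6 in HEK293 cells, automated patch clamp at room temperature with 5 min exposure. Holding potential -80 mV, prepulse -120 mV, then P1 to 0 mV for 200 ms, 200 ms at -80 mV, and P2 to 0 mV for 20 ms, repeated at 0.1 Hz. Use-dependent inhibition I = (1 − P2T/P1T) × P1C/P2C × 100; mean of duplicates.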

[2] = molecular target: Sodium channel protein type 4 subunit alpha (Homo sapiens) (UniProt P35499); assay: Inhibition of human Nav1.4 expressed in HEK293 cells assessed as change in membrane potential using MP-red voltage sensitive dye at 10 uM; format: cell-based
Chain of Sodium channel protein type 4 subunit alpha (Homo sapiens) (P35499 whole entry, looked up, canonical isoform): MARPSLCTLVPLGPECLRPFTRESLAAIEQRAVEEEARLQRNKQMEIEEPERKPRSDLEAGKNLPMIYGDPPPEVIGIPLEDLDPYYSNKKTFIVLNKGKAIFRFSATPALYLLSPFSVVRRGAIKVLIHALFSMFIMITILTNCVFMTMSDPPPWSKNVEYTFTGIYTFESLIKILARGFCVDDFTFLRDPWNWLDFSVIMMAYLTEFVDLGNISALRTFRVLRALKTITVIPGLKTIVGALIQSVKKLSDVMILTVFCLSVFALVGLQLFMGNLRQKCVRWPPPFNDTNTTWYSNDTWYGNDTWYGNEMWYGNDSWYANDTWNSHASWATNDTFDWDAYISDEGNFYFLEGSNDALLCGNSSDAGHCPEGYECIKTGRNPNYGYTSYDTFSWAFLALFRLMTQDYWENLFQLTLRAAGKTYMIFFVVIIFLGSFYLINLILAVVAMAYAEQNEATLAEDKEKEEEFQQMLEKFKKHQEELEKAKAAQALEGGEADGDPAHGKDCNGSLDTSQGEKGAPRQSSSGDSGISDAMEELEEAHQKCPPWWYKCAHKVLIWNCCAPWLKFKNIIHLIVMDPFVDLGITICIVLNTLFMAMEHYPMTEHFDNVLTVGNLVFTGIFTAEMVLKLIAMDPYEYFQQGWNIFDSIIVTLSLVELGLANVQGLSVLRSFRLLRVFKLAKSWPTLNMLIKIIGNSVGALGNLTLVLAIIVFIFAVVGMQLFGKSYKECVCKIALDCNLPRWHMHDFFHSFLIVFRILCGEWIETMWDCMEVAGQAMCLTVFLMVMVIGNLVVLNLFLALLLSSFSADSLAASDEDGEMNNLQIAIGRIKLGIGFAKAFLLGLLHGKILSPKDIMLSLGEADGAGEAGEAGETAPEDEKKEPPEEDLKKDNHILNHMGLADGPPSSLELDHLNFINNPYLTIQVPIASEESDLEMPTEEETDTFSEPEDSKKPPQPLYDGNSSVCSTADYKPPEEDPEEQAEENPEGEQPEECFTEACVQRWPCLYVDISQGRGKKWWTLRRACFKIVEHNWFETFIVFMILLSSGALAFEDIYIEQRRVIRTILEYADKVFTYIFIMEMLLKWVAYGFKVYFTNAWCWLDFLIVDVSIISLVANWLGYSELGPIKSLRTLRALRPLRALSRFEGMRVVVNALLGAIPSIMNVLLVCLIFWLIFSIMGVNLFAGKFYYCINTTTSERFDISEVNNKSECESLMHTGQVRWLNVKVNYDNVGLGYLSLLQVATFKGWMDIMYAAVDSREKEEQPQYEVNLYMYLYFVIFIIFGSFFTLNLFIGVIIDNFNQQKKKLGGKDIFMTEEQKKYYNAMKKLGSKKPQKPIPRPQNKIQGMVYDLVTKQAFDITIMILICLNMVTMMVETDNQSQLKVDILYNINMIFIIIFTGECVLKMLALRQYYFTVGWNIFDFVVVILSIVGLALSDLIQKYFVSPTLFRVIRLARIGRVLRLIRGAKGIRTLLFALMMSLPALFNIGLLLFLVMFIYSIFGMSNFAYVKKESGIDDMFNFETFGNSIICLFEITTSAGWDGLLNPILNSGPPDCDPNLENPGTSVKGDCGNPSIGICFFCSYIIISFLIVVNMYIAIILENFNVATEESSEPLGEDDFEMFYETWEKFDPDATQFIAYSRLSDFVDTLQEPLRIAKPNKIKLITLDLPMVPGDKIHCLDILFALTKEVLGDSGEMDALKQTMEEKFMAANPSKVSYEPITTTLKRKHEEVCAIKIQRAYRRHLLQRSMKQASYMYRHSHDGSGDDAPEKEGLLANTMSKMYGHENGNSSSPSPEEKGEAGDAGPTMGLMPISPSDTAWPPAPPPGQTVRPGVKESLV
In short: (§2)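 Human Nav isoforms stably expressed in HEK293 cells with β1 subunit (Nav1.8 without β subunit), with tetrodotoxin sensitivity checked. Membrane potential change read with MP-red voltage-sensitive dye kit. Single-concentration screen at 10 µM gives percent inhibition as mean of duplicates, or an IC50 in µM where determined. Compounds come from 1 or 10 mM DMSO stocks diluted in assay buffer.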

[3] = molecular target: T1, Sodium channel protein type 8 subunit alpha (Homo sapiens, UniProt Q9UQD0); assay: Use-dependent inhibition of human Nav1.6 expressed in HEK293 cells at 10 uM using double-pulse protocol by patch clamp technique; format: cell-based; in short: as §1
[4] = molecular target: Sodium channel protein type 2 subunit alpha (Homo sapiens) (UniProt Q99250); assay: Inhibition of human Nav1.2 expressed in HEK293 cells assessed as change in membrane potential at 10 uM by patch clamp technique; format: cell-based
In short: (§3)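 Automated parallel whole-cell patch clamp at room temperature on human Nav1.2 or Nav1.6 in HEK293 cells. Each exposure lasts 5 min, at 10 and 50 µM (lamotrigine on Nav1.2 at 30 and 100 µM), with two to four cells per concentration. Peak current inhibition is given as percent, mean of duplicate experiments (n = 2) unless noted otherwise.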

[5] = molecular target: T1, Sodium channel protein type 8 subunit alpha; assay: Inhibition of human Nav1.6 expressed in HEK293 cells assessed as change in membrane potential at 50 uM by patch clamp technique; format: cell-based; in short: as §3
[6] = molecular target: Sodium channel protein type 3 subunit alpha (Homo sapiens) (UniProt Q9NY46); assay: Inhibition of human Nav1.3 expressed in HEK293 cells assessed as change in membrane potential using MP-red voltage sensitive dye at 10 uM; format: cell-based; in short: as §2
[7] = molecular target: T1, Sodium channel protein type 8 subunit alpha; assay: Inhibition of human Nav1.6 expressed in HEK293 cells assessed as change in membrane potential at 10 uM by patch clamp technique; format: cell-based; in short: as §3
[8] = molecular target: Sodium channel protein type 2 subunit alpha (Homo sapiens) (UniProt Q99250); assay: Inhibition of human Nav1.2 expressed in HEK293 cells assessed as change in membrane potential at 50 uM by patch clamp technique; format: cell-based; in short: as §3
[9] = molecular target: T1, Sodium channel protein type 8 subunit alpha; assay: Inhibition of human Nav1.6 expressed in HEK293 cells assessed as change in membrane potential using MP-red voltage sensitive dye at 10 uM; format: cell-based; in short: as §2
[10] = molecular target: Sodium channel protein type 2 subunit alpha (Homo sapiens) (UniProt Q99250); assay: Use-dependent inhibition of human Nav1.2 expressed in HEK293 cells at 10 uM using double-pulse protocol by patch clamp technique; format: cell-based; in short: as §1
[11] = molecular target: T1, Sodium channel protein type 8 subunit alpha; assay: Use-dependent inhibition of human Nav1.6 expressed in HEK293 cells at 50 uM using double-pulse protocol by patch clamp technique; format: cell-based; in short: as §1
[12] = molecular target: Sodium channel protein type 10 subunit alpha (Homo sapiens) (UniProt Q9Y5Y9); assay: Inhibition of human Nav1.8 expressed in HEK293 cells assessed as change in membrane potential using MP-red voltage sensitive dye at 10 uM; format: cell-based; in short: as §2
[13] = molecular target: Nav1.5 (sodium channel protein type 5 subunit alpha) (Homo sapiens, UniProt Q14524); assay: Inhibition of human Nav1.5 expressed in HEK293 cells assessed as change in membrane potential using MP-red voltage sensitive dye at 10 uM; format: cell-based; details: HEK293 cells expressing human Nav1.5; in short: as §2
[14] = molecular target: Sodium channel protein type 1 subunit alpha (Homo sapiens) (UniProt P35498); assay: Inhibition of human Nav1.1 expressed in HEK293 cells assessed as change in membrane potential using MP-red voltage sensitive dye at 10 uM; format: cell-based; in short: as §2
[15] = tested on: Hippocampus; assay: Neuroprotective activity in Wistar rat hippocampal slices assessed as ATP concentration at 30 uM relative to tetrodotoxin; format: functional
[16] = molecular target: Sodium channel protein type 9 subunit alpha (Homo sapiens) (UniProt Q15858); assay: Inhibition of human Nav1.7 expressed in HEK293 cells assessed as change in membrane potential using MP-red voltage sensitive dye at 10 uM; format: cell-based; in short: as §2
Chain of Sodium channel protein type 9 subunit alpha (Homo sapiens) (Q15858 whole entry, looked up): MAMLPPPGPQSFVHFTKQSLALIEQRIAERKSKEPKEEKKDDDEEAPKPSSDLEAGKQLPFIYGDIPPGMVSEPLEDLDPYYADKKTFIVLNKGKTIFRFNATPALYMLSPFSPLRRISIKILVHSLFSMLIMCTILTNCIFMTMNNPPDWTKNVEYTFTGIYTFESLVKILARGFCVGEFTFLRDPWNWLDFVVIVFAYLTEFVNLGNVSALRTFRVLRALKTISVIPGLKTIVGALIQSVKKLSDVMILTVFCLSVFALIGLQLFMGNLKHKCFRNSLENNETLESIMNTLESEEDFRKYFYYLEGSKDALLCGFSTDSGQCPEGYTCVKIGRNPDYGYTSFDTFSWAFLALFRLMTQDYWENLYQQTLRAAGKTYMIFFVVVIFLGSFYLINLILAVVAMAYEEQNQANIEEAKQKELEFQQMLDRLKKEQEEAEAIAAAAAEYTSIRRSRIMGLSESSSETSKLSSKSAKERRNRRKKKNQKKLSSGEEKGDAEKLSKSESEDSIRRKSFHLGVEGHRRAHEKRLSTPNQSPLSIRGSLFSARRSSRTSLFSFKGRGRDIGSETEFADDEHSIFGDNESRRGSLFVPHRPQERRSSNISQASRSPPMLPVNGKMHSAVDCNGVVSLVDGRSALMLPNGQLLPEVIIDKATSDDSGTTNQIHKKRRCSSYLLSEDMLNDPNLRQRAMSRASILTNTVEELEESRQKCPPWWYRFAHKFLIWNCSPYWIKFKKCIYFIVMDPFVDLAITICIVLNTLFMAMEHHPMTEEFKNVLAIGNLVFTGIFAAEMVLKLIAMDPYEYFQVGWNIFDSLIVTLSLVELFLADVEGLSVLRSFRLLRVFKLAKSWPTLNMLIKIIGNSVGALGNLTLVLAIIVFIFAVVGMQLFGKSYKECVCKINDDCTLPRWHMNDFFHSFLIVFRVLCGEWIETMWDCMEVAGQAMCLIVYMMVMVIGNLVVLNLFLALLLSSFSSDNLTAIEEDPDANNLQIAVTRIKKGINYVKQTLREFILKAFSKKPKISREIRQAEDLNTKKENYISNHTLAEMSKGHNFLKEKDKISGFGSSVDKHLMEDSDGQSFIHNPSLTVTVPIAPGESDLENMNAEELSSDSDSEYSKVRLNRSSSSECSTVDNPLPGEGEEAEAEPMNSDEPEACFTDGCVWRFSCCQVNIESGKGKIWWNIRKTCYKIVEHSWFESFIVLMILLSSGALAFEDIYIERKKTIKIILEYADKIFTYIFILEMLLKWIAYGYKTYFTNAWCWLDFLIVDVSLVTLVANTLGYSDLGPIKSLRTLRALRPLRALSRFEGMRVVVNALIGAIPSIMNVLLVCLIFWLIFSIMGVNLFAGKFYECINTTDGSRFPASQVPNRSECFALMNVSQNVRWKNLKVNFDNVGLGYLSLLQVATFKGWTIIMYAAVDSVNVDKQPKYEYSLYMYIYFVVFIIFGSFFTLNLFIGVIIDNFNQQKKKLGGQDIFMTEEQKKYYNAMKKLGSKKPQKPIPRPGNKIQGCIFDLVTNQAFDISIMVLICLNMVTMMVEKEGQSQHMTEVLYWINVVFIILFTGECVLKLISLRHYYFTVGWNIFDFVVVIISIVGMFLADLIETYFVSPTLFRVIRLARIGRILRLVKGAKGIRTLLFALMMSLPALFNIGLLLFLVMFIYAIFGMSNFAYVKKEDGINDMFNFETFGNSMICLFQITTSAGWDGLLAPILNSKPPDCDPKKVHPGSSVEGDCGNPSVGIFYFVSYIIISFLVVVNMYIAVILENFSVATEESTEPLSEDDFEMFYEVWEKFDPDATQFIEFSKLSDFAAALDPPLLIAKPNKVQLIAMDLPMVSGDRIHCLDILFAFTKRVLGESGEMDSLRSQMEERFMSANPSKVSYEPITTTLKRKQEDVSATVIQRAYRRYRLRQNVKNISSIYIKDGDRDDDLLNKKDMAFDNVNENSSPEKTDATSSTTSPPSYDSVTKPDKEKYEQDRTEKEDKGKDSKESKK

[17] = tested on: Hippocampus; assay: Neuroprotective activity in Wistar rat hippocampal slices assessed as ATP concentration at 3 uM relative to tetrodotoxin; format: functional
[18] = Displacement of [3H]BW202W92 from voltage-gated sodium channel in Wistar rat forebrain synaptosomes by liquid scintillation counting; format: subcellular, Brain
[19] = Inhibition of voltage-gated sodium channel in Wistar rat forebrain synaptosomes assessed as inhibition of [14C]guanidium ion flux; format: subcellular, Brain
[20] = molecular target: T2, Cytochrome P450 1A2 (Homo sapiens, UniProt P05177); assay: Inhibition of human recombinant CYP1A2; format: ADME
T2 sequence (P05177 whole entry): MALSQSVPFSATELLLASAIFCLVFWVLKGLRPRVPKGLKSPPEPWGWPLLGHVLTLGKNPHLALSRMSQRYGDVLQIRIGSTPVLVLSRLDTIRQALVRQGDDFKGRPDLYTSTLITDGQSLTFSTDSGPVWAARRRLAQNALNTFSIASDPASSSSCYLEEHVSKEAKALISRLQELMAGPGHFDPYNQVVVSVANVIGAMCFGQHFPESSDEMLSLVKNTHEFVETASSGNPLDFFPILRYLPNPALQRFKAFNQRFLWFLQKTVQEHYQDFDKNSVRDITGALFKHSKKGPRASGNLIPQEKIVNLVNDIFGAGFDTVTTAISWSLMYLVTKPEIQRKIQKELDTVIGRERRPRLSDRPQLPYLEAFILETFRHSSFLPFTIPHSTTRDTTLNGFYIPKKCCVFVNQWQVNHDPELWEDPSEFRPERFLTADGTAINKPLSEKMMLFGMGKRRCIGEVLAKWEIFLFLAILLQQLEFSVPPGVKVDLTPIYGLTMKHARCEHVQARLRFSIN

[21] = tested on: Hippocampus; assay: Neuroprotective activity in Wistar rat hippocampal slices assessed as ATP concentration at 50 uM relative to tetrodotoxin; format: functional
[22] = molecular target: T1, Sodium channel protein type 8 subunit alpha; assay: Inhibition of human Nav1.6 expressed in HEK293 cells assessed as change in membrane potential using MP-red voltage sensitive dye; format: cell-based; in short: as §2
[23] = species: Rattus norvegicus; assay: Inhibition of […] state of voltage-gated sodium channel in Sprague-Dawley rat hippocampal neurons at 30 uM using 300 ms conditioning voltage step to 0 mV followed by 15 ms period at -90 mV by paired pulse protocol; format: tissue-based; details: Hippocampus
In short: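 Paired-pulse protocol on dissociated P14-16 Sprague-Dawley rat hippocampal neurons, compound at 30 µM. A 300 ms conditioning step to 0 mV (P1), 15 ms at -90 mV, then a 10 ms test step to 0 mV (P2). Tonic inhibition at P1 compared with inhibition at P2 after slow inactivation develops.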

[24] = molecular target: Cytochrome P450 2D6 (Homo sapiens, UniProt P10635); assay: Inhibition of human recombinant CYP2D6; format: ADME
Chain of Cytochrome P450 2D6 (P10635 whole entry): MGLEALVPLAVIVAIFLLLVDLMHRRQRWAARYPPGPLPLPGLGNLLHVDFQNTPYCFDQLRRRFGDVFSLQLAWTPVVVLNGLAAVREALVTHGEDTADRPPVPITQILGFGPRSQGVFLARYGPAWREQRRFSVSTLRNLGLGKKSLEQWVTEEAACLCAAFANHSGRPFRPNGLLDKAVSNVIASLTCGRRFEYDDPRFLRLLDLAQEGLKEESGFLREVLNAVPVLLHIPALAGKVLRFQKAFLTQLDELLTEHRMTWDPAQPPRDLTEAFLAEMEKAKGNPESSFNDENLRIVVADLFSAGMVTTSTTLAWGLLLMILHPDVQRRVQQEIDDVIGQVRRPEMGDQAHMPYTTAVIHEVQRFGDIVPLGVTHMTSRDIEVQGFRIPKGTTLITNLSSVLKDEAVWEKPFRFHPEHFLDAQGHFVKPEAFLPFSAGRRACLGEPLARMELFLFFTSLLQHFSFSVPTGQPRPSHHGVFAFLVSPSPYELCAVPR

[25] = molecular target: Sodium channel protein type 2 subunit alpha (Homo sapiens) (UniProt Q99250); details: HEK293, 30 uM
[26] = molecular target: Sodium channel protein type 2 subunit alpha (Homo sapiens) (UniProt Q99250); details: HEK293, 100 uM
[27] = molecular target: Sodium channel protein type 2 subunit alpha (Homo sapiens) (UniProt Q99250); details: HEK293, 30 uM; remark: listed apart in the source
[28] = molecular target: Sodium channel protein type 2 subunit alpha (Homo sapiens) (UniProt Q99250); details: HEK293, 100 uM; remark: listed apart in the source
[29] = species: Rattus norvegicus; assay: Voltage-dependent inhibition of voltage-gated sodium channel in Sprague-Dawley rat hippocampal neurons at 30 uM at an initial membrane potential of -90 mV by voltage clamp technique; format: tissue-based; set-up: scale not given: the % may be the effect or the level left; details: Hippocampus
[30] = species: Rattus norvegicus; assay: Use-dependent inhibition of voltage-gated sodium channel in Sprague-Dawley rat hippocampal neurons at 30 uM using 20 Hz train of 20 voltage steps from -90 mV with duration of 20 ms by voltage clamp technique; format: tissue-based; details: Hippocampus
In short: (§4)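 Whole-cell voltage clamp of dissociated P14-16 Sprague-Dawley rat hippocampal neurons, with compound at 30 µM. A 20 Hz train of 20 voltage steps from -90 mV, each step 3.5 ms or 20 ms, and cumulative depression of peak sodium current during the train compared with control.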

[31] = species: Rattus norvegicus; assay: Voltage-dependent inhibition of voltage-gated sodium channel in Sprague-Dawley rat hippocampal neurons at 30 uM at an initial membrane potential of -70 mV by voltage clamp technique; format: tissue-based; set-up: scale not given: the % may be the effect or the level left; details: Hippocampus
[32] = species: Rattus norvegicus; assay: Use-dependent inhibition of voltage-gated sodium channel in Sprague-Dawley rat hippocampal neurons at 30 uM using 20 Hz train of 20 voltage steps from -90 mV with duration of 3.5 ms by voltage clamp technique; format: tissue-based; details: Hippocampus; in short: as §4
[33] = molecular target: T1, Sodium channel protein type 8 subunit alpha; assay: Inhibition of Nav1.6 using 20 Hz train of 20 voltage steps from -90 mV with duration of 3.5 ms at 30 uM by paired pulse protocol

SMILES	inhibition [1] [%]	inhibition [2] [%]	inhibition [3] [%]	inhibition [4] [%]	inhibition [5] [%]	inhibition [6] [%]	inhibition [7] [%]	inhibition [8] [%]	inhibition [9] [%]	inhibition [10] [%]	inhibition [11] [%]	inhibition [12] [%]	inhibition at 10 µM [13] [%]	inhibition [14] [%]	Activity [15] [%]	inhibition [16] [%]	IC50 [18] [nM]	IC50 [19] [nM]	IC50 [20] [nM]	Activity [21] [%]	further results
CN1CCN(c2ncc(-c3cc(Cl)cc(Cl)c3Cl)c(N)n2)CC1 [SIPATRIGINE]	84.6	97	37	21.6	43.4	61	10.4	75.2	70	40.1	63.2	76	97	55	57	67					
Nc1nc(N)c(-c2cc(Cl)cc(Cl)c2Cl)c(CF)n1	88.5	98	81.4	0.7	62.7	100	2.3	75.2	37	43.4	97.3	86	39	56		44	40	2600			Activity [17]: 93%
NCc1noc(-c2nn(Cc3ccccc3)c3ccccc23)n1	14.7	97	1.1	6.6	40.9	79	9.5	10.8		1.9	18.7	90	48	48		59	3300	17500	9	99	IC50 [22]: 660 nM; Activity [23]: Active; IC50 [24]: 90 nM
Nc1nnc(-c2cccc(Cl)c2Cl)c(N)n1 [LAMOTRIGINE]		21				22			23			46	40	44	33	45	2600	219000			inhibition [25]: 7.9%; inhibition [26]: 18.1%; inhibition [27]: 4.1%; inhibition [28]: 17%
NCc1noc(-c2c3ccccc3nn2Cc2ccccc2)n1	70.8	98	29	13	31.5	78	10.2	33.8		35.8	65.8	84	81	51		92	6700	44200	315	63	Activity [29]: 10%; Activity [30]: Active; Activity [31]: 60%; IC50 [22]: 1030 nM; Activity [32]: Active; Activity [23]: Active; Activity [33]: Active; IC50 [24]: > 10000 nM
